Reference: paper PMC8530377 (Journal of medicinal chemistry, 2021)

How the values were obtained:
[1] = test system: mice; experiment: Locomotor effect, CLAMS; format: in vivo, mouse
[2] = test system: mice; experiment: Respiratory rate, CLAMS; format: in vivo, mouse
[3] = test system: C57BL/6J mice; details: sc; cited from earlier work
[4] = test system: C57BL/6J mice; details: mouse, in vivo
[5] = test system: GABAA receptor-mediated IPSCs in VTA neurons; experiment: Whole cell electrophysiology, evoked IPSCs in VTA neurons of acute brain slices; format: cell-based, rat; details: 10 μM; compared to 5 μM DAMGO and 10 μM morphine
[6] = target: murine MOR (Mus musculus, UniProt P42866); experiment: BRET-based Nb33 recruitment assay, mMOR; format: cell-based; details: for Nb33 recruitment efficacy at murine MOR: HEK293-T cells, compared to DAMGO
Sequence of murine MOR (P42866 whole entry): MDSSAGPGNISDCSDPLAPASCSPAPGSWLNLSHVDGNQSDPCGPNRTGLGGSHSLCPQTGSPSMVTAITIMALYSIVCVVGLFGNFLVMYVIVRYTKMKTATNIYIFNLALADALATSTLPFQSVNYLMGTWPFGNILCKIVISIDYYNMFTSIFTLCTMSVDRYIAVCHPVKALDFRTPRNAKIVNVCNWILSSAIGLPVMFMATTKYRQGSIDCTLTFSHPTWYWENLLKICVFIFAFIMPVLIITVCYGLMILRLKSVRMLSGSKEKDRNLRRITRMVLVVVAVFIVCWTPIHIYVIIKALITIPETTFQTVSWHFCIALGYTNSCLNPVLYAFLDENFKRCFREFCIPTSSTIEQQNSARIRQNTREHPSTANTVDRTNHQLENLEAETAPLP

[7] = target: hMOR (Gi-1) (Homo sapiens, UniProt P35372); experiment: cell-based; details: for Emax: read-out: Gi-1 Emax
Sequence of hMOR (Gi-1) (P35372 whole entry): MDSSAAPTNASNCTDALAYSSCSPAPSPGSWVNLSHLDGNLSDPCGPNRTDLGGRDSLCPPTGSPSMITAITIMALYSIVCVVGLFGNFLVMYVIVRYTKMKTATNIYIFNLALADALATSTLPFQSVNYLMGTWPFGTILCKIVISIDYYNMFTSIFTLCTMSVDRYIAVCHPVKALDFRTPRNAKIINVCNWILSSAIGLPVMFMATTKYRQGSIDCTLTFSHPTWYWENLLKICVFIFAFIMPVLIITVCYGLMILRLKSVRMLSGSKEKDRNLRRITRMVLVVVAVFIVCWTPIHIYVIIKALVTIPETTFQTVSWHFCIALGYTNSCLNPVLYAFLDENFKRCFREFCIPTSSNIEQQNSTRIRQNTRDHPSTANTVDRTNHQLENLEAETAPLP

[8] = target: hMOR (human MOR) (Homo sapiens, UniProt P35372); experiment: biochemical; format: binding
Sequence of hMOR (human MOR) (P35372 whole entry): as above

[9] = target: hMOR (Gz) (Homo sapiens, UniProt P35372); experiment: cell-based; details: read-out: Emax at Gz
Sequence of hMOR (Gz) (P35372 whole entry): as above

[10] = target: hMOR (β-arrestin1) (Homo sapiens, UniProt P35372); format: cell-based
Sequence of hMOR (β-arrestin1) (P35372 whole entry): as above

[11] = target: hMOR (β-arrestin2) (Homo sapiens, UniProt P35372); experiment: cell-based; details: for Emax: read-out: β-arrestin2 recruitment Emax (BRET)
Sequence of hMOR (β-arrestin2) (P35372 whole entry): as above

[12] = target: hMOR (GoA and GoB) (Homo sapiens, UniProt P35372); experiment: cell-based; details: read-out: Emax at GoA and GoB
Sequence of hMOR (GoA and GoB) (P35372 whole entry): as above

[13] = test system: MOR; details: cited from earlier work
[14] = target: hMOR (Homo sapiens, UniProt P35372); experiment: cell-based
Sequence of hMOR (P35372 whole entry): as above

[15] = test system: MOR KO, KOR KO and DOR KO mice; experiment: 55 °C tail withdrawal antinociception in opioid receptor knock-out mice; format: in vivo, mouse; details: 10 mg/kg, sc, relative to WT
[16] = test system: KOR; experiment: BRET Gi-1 activation assay at KOR; format: cell-based
Summary of the method: (§1)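 Cells were plated in 6-well dishes (700,000–800,000 cells/well) or 10 cm dishes and transfected 2–4 h later with receptor:Gα-RLuc8:Gβ:Gγ-GFP2 at 1:1:1:1. The next day they were replated on poly-D-lysine 96-well plates (30,000–50,000 cells/well). One day later, in HBSS + 20 mM HEPES pH 7.4 with coelenterazine 400a, cells equilibrated 5 min, then drug 5 min. BRET2 ratio was GFP2 (510 nm)/RLuc8 (395 nm), sixth of six serial reads.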

[17] = test system: DOR; experiment: BRET Gi-1 activation assay at DOR; format: cell-based
Summary of the method: as §1

[18] = 45 mg/kg, sc (15-fold antinociceptive ED50)

| Structure (SMILES) | place conditioning (CPP/CPA) [4] | mean inhibition of evoked IPSCs [5] | Nb33 recruitment efficacy at murine MOR [6] | Emax [7] [%] | Ki [8] [nM] | Emax [9] [%] | β-arrestin1 recruitment (BRET), words [10] | β-arrestin2 recruitment (BRET), words [11] | Emax [11] [%] | Emax [12] [%] | Nb33 recruitment efficacy (literature) [13] [%] | also measured |
| --- | --- | --- | --- | --- | --- | --- | --- | --- | --- | --- | --- | --- |
| CN1CC[C@]23c4c5ccc(O)c4O[C@H]2[C@@H](O)C=C[C@H]3[C@H]1C5 [morphine, reference compound] | showed CPP | – | – | – | – | – | – | – | – | – | – | locomotor effect ([1]; 10 and 30 mg/kg, sc (5-fold and 15-fold ED50)): hyperlocomotion effects; respiratory effects (breath rate) ([2]; 30 mg/kg, sc): significant respiratory depression for 60 min; antinociception ED50 (95% CI), literature [3]: 2.48 (1.57–3.87) mg/kg |
| CC[C@@H]1CN2CC[C@@]3(O)C(=Nc4cccc(-c5ccccc5)c43)[C@@H]2C[C@@H]1/C(=C\OC)C(=O)OC [Compound 4, Methyl(E)-2-((2S,3S,7aS,12bS)-3-ethyl-7a-hydroxy-8-phenyl-1,2,3,4,6,7,7a,12b-octahydroindolo[2,3-a]quinolizin-2-yl)-3-methoxyacrylate] | – | smaller | 15–18% | 60 to 70 | 15 to 17 | 79 to 86 | failed to show recruitment | not measurable | < 10 | 63 to 75 | – | – |
| CC[C@@H]1CN2CC[C@@]3(O)C(=Nc4cccc(C)c43)[C@@H]2C[C@@H]1/C(=C\OC)C(=O)OC [Compound 5, Methyl(E)-2-((2S,3S,7aS,12bS)-3-ethyl-7a-hydroxy-8-methyl-1,2,3,4,6,7,7a,12b-octahydroindolo[2,3-a]quinolizin-2-yl)-3-methoxyacrylate] | – | smaller | 15–18% | 60 to 70 | 15 to 17 | 79 to 86 | failed to show recruitment | not measurable | < 10 | 63 to 75 | – | – |
| C[C@@H](Cc1ccsc1)NC(=O)NC[C@H](Cc1ccc(O)cc1)N(C)C [PZM21] | – | – | – | – | – | – | – | – | – | – | 38 | – |
| CC[C@@H]1CN2CC[C@@]3(O)C(=Nc4cccc(-c5ccoc5)c43)[C@@H]2C[C@@H]1/C(=C\OC)C(=O)OC [Compound 6 (SC13), Methyl(E)-2-((2S,3S,7aS,12bS)-3-ethyl-8-(furan-3-yl)-7a-hydroxy-1,2,3,4,6,7,7a,12b-octahydroindolo[2,3-a]quinolizin-2-yl)-3-methoxyacrylate] | no signs of CPP or CPA | smaller | – | 60 to 70 | – | 79 to 86 | failed to show recruitment | not measurable | < 10 | 63 to 75 | – | locomotor effect [1, 18]: no hyperlocomotion; EC50 [6]: 12 nM; EC50 [14]: 730 nM; respiratory effects (breath rate) [2, 18]: no statistically significant respiratory effects; EC50 [7]: 145 nM; antinociception in MOR KO mice [15]: significantly reduced; antinociception in KOR KO mice ([15]; p = 0.058): remained intact; antinociception in DOR KO mice ([15]; p = 0.13): remained intact; fold lower potency at KOR versus MOR, Gi-1 activation [16]: ~ 100 fold; fold lower potency at DOR versus MOR, Gi-1 activation [17]: ~ 100 fold |
| COc1ccsc1CNCC[C@@]1(c2ccccn2)CCOC2(CCCC2)C1 [TRV130] | – | – | – | – | – | – | – | – | – | – | 42 | – |
